{"data": "Results gathered from unrelated publications", "MAOB": "Amine oxidase [flavin-containing] B (MAOB, Homo sapiens, UniProt P27338)", "note": "Protocols differ between the studies behind these lines."}
{"Structure (SMILES)": "COc1ccc(/C=C/C(=O)N2CCN(Cc3ccccc3)CC2)cc1OC", "target": "MAOB", "assay": "enzyme activity, inhibitor, fluorescence", "IC50 [µM]": 1.9}
{"Structure (SMILES)": "O=[N+]([O-])c1cc(Cl)c(O)c(Cl)c1", "target": "Sulfotransferase 1A1 (SULT1A1, Homo sapiens, UniProt P50225, R213H)", "assay": "enzyme activity, inhibitor", "IC50 [µM]": 0.7}
{"Structure (SMILES)": "C[C@H](N)Cn1ncc2ccc3c(c21)CCCO3", "target": "Beta-1 adrenergic receptor (ADRB1, Homo sapiens, UniProt P08588)", "assay": "ligand displacement, radioligand", "IC50 [µM]": 5}
{"Structure (SMILES)": "O=c1c2ccccc2[nH]c(=S)n1-c1ccccc1", "target": "Serine protease 1 (PRSS1, Bos taurus, UniProt P00760)", "assay": "enzyme activity, inhibitor", "IC50 [µM]": 84.5}
{"Structure (SMILES)": "O=c1c2ccccc2[se]n1-c1ccccc1", "target": "ung (Escherichia coli, UniProt P12295)", "assay": "enzyme activity, inhibitor", "IC50 [µM]": "> 200"}
{"Structure (SMILES)": "C#CCNc1nc(NCCC2CCN(Cc3ccccc3)CC2)c(C#N)c(-c2ccccc2)c1C#N", "target": "MAOB", "assay": "enzyme activity, inhibitor, fluorescence", "conditions": "with preincubation", "IC50 [µM]": "> 100"}
{"Structure (SMILES)": "CCCCNNC(=O)c1ccc(Br)cc1", "target": "Histone deacetylase 9 (HDAC9, Homo sapiens, UniProt Q9UKV0)", "assay": "enzyme activity, inhibitor, fluorescence", "IC50 [µM]": "> 100"}
{"Structure (SMILES)": "CSCC[C@@H]1NC(=O)[C@H](Cc2c[nH]c3ccccc23)NC(=O)[C@H](CCCCN)NC(=O)[C@@H](NC(=O)[C@H](C)N)CSSC[C@@H](C(=O)NCC(=O)NCC(=O)NCC(N)=O)NC(=O)[C@H](Cc2ccc(O)cc2)NC(=O)CNC(=O)[C@H](CCC(=O)O)NC(=O)[C@H](CCC(=O)O)NC1=O", "target": "Lysine-specific demethylase 4C (KDM4C, Homo sapiens, UniProt Q9H3R0)", "assay": "enzyme activity, inhibitor, TR-FRET", "IC50 [µM]": "~520"}
{"Structure (SMILES)": "C#CCN(C)c1nc(NCCCC2CCN(Cc3ccccc3)CC2)c(C#N)cc1C#N", "target": "MAOB", "assay": "enzyme activity, inhibitor, fluorescence", "conditions": "with preincubation", "IC50 [µM]": 6.11}
{"Structure (SMILES)": "COc1ccc2c(c1)[nH]c1c(C)nccc12", "target": "MAOB", "assay": "enzyme activity, inhibitor", "IC50 [µM]": 37.5}
{"Structure (SMILES)": "C#CCN(C)c1nc(NCCCCC2CCN(Cc3ccccc3)CC2)c(C#N)c(-c2ccccc2)c1C#N", "target": "MAOB", "assay": "enzyme activity, inhibitor, fluorescence", "conditions": "with preincubation", "IC50 [µM]": "> 100"}
{"Structure (SMILES)": "COc1cccc(CO)c1", "target": "MAOB", "assay": "enzyme activity, inhibitor, fluorescence", "IC50 [µM]": "> 10"}
{"Structure (SMILES)": "CC(C)(C)c1ccc(NC(=O)c2ncn(CC(=O)NCc3ccc4c(c3)OCO4)n2)cc1", "target": "Histone-lysine N-methyltransferase SUV39H2 (SUV39H2, Homo sapiens, UniProt Q9H5I1)", "assay": "enzyme activity, inhibitor", "IC50 [µM]": "> 250"}
